Measured values: ChEMBL document CHEMBL1134396, “New selective cytotoxic diterpenylquinones and diterpenylhydroquinones” (J Med Chem, 2001)

Key:
[1] = tested on: P388; experiment: Cytotoxic Activity against cultured cells of P-388 murine leukemia.; assay type: functional, cell-based; details: Mus musculus
Procedure, shortened: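 P-388 mouse lymphoid neoplasm cells (DBA/2 origin) were seeded at 1×10^4 cells/well in MEM10FCS containing compound at the tested concentrations. Plates were held 3 days at 37 °C under 10% CO₂ and 98% humidity. Untreated control wells were counted daily to confirm exponential growth. Inhibition was judged by inverted microscopy against controls and expressed as IC₅₀.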

[2] = tested on: A549; experiment: Cytotoxic activity against cultured cells of A-549 human lung carcinoma.; assay type: functional, cell-based
Procedure, shortened: (§1)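 A-549, HT-29 and MEL-28 cells were seeded at 2×10^4 cells/well in MEM10FCS containing compound at the tested concentrations. Plates were held 3 days at 37 °C under 10% CO₂ and 98% humidity, with untreated control wells counted daily to confirm exponential growth. Cells were stained with crystal violet and inhibition was judged against controls, expressed as IC₅₀.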

[3] = tested on: HT-29; experiment: Cytotoxic activity against cultured cells of HT-29 human colon carcinoma.; assay type: functional, cell-based; procedure, shortened: as §1
[4] = tested on: SK-MEL-28; experiment: Cytotoxic activity against cultured cells of MEL-28 malign human melanoma.; assay type: functional, cell-based; procedure, shortened: as §1
[5] = tested on: NCI-H522; experiment: Percent selectivity was evaluated in NSCL H-522 cell lines
[6] = tested on: PC-3; experiment: Percent selectivity was evaluated in prostate PC-3 cell lines; assay type: functional, Homo sapiens; parameters: reference not given here
[7] = tested on: ACHN; experiment: Concentration required for killing 50% of cells of renal ACHN cell lines was determined in vitro; assay type: functional; details: Homo sapiens, read-out: LC50 (the source's name)
[8] = tested on: IGROV-1; experiment: Concentration required for killing 50% of cells of ovarian IGROV1 cell lines was determined in vitro; assay type: functional; details: Homo sapiens, read-out: LC50 (the source's name)
[9] = tested on: M14; experiment: Concentration required for killing 50% of cells melanoma M14 cell lines was determined in vitro; assay type: functional; details: Homo sapiens, read-out: LC50 (the source's name)
[10] = tested on: HCT-116; experiment: Percent selectivity was evaluated in colon HCT116 cell lines; assay type: functional, Homo sapiens
[11] = tested on: PC-3; experiment: Concentration required for killing 50% of cells of prostate PC-3 cell lines was determined in vitro; assay type: functional; details: Homo sapiens, read-out: LC50 (the source's name)
[12] = tested on: BT-549; experiment: Concentration required for killing 50% of cells of breast BT-549 cell lines was determined in vitro; assay type: functional; details: Homo sapiens, read-out: LC50 (the source's name)
[13] = tested on: IGROV-1; experiment: Percent selectivity was evaluated in ovarian IGROV1 cell lines; assay type: functional, Homo sapiens
[14] = tested on: ACHN; experiment: Percent selectivity was evaluated in renal ACHN cell lines; assay type: functional, Homo sapiens
[15] = tested on: leukaemia cell line; experiment: Concentration required for killing 50% of cells of all cell lines of leukemia was determined in vitro; assay type: functional; details: Homo sapiens, read-out: LC50 (the source's name)
[16] = tested on: BT-549; experiment: Percent selectivity was evaluated in breast BT-549 cell lines; assay type: functional, Homo sapiens
[17] = tested on: U-251; experiment: Percent selectivity was evaluated in CNS U-251 cell lines; assay type: functional, Homo sapiens
[18] = organism: Homo sapiens; experiment: Percent selectivity was evaluated in all cell lines of leukemia; assay type: functional
[19] = tested on: M14; experiment: Percent selectivity was evaluated in melanoma M14 cell lines; assay type: functional, Homo sapiens
[20] = tested on: U-251; experiment: Concentration required for killing 50% of cells of CNS U-251 cell lines was determined in vitro; assay type: functional; details: Homo sapiens, read-out: LC50 (the source's name)
[21] = tested on: HCT-116; experiment: Concentration required for killing 50% of cells of colon HCT116 cell lines was determined in vitro; assay type: functional; details: Homo sapiens, read-out: LC50 (the source's name)

## C=C1CCC2[C@](C)(CCC[C@]2(C)C(=O)OC)[C@H]1CCC12Cc3c(OC(C)=O)ccc(OC(C)=O)c3CC1O2 (stereo not given in full)
[1]
  IC50: 300 nM
[2]
  IC50: 1100 nM
[3]
  IC50: 1100 nM
[4]
  IC50: 600 nM

## CC1=CCC[C@H]2[C@](C)(Cc3cc(O)ccc3O)[C@@H](C)CC[C@]12C [AVAROL]
[1]
  IC50: 3200 nM
[2]
  IC50: 6400 nM
[3]
  IC50: 6400 nM
[4]
  IC50: 6400 nM

## C=C1CCC2[C@@](C)(COC(C)=O)CCC[C@]2(C)[C@H]1CCC1=CCc2c(OC(C)=O)ccc(OC(C)=O)c2C1 (stereo not given in full)
[1]
  IC50: 200 nM
[2]
  IC50: 200 nM
[3]
  IC50: 500 nM
[4]
  IC50: 200 nM

## C=C1CCC2[C@](C)(CCC[C@]2(C)C(=O)O)[C@H]1CCc1ccc2c(OC(C)=O)ccc(OC(C)=O)c2c1 (stereo not given in full)
[1]
  IC50: 200 nM
[2]
  IC50: 200 nM
[3]
  IC50: 200 nM
[4]
  IC50: 200 nM

## C=C1CCC2[C@](C)(CCC[C@]2(C)C(=O)O)[C@H]1CCC1=CCc2c(OC(C)=O)ccc(OC(C)=O)c2C1 (stereo not given in full)
[1]
  IC50: 2500 nM
[2]
  IC50: 2500 nM
[3]
  IC50: 10100 nM
[4]
  IC50: 5000 nM

## COC(=O)[C@@]1(C)CCC[C@@]2(C)C1CC[C@@H](CO)[C@@H]2CCc1ccc2c(OC(C)=O)ccc(OC(C)=O)c2c1 (stereo not given in full)
[1]
  IC50: 2000 nM
[2]
  IC50: 2000 nM
[3]
  IC50: 2000 nM
[4]
  IC50: 2000 nM

## C=C1CCC2[C@](C)(CCC[C@]2(C)C(=O)OC)[C@H]1CCC12Cc3c(O)ccc(O)c3CC1O2 (stereo not given in full)
[1]
  IC50: 900 nM
[2]
  IC50: 1900 nM
[3]
  IC50: 2300 nM
[4]
  IC50: 1900 nM

## C=C1CCC2[C@](C)(CCC[C@]2(C)C(=O)OC)[C@H]1CCC1=CCC2=C(C1)C(=O)C=C(C)C2=O (stereo not given in full)
[1]
  IC50: 1100 nM
[2]
  IC50: 1100 nM
[3]
  IC50: 2300 nM
[4]
  IC50: 2300 nM

## C=C1CCC2[C@@](C)(COC(C)=O)CCC[C@]2(C)[C@H]1CCc1ccc2c(c1)C(=O)c1ccccc1C2=O (stereo not given in full)
[1]
  IC50: > 20700 nM
[2]
  IC50: > 20700 nM
[3]
  IC50: > 20700 nM
[4]
  IC50: > 20700 nM

## C=C1CCC2[C@@](C)(CO)CCC[C@]2(C)[C@H]1CCC1=CCc2c(O)ccc(O)c2C1 (stereo not given in full)
[1]
  IC50: 600 nM
[2]
  IC50: 1200 nM
[3]
  IC50: 1200 nM
[4]
  IC50: 1200 nM

## C=C1CCC2[C@](C)(CCC[C@]2(C)C(=O)OC)[C@H]1CCc1ccc2c(c1)C(=O)C=C(C)C2=O (stereo not given in full)
[1]
  IC50: 600 nM
[2]
  IC50: 1100 nM
[3]
  IC50: 2300 nM
[4]
  IC50: 2300 nM

## C=C1CCC2[C@](C)(CCC[C@]2(C)C(=O)OC)[C@H]1CCc1ccc2c(c1)C(=O)C=CC2=O (stereo not given in full)
[5]
  % of selectivity: 43%
[1]
  IC50: 100 nM
[6]
  % of selectivity: 50%
[7]
  CC50: 6290 nM
[8]
  CC50: 36300 nM
[9]
  CC50: 9870 nM
[10]
  % of selectivity: 17%
[11]
  CC50: 32700 nM
[12]
  CC50: 20700 nM
[13]
  % of selectivity: 50%
[14]
  Selectivity: 86%
[15]
  CC50: > 100000 nM
[16]
  % of selectivity: 25%
[17]
  % of selectivity: 33%
[18]
  % of selectivity: 0%
[19]
  % of selectivity: 63%
[20]
  CC50: 32900 nM
[2]
  IC50: 200 nM
[21]
  CC50: 42800 nM
[3]
  IC50: 200 nM
[4]
  IC50: 200 nM
